This is an account of results in ChEMBL document CHEMBL6071141, “In vitro and in vivo evaluation of Bombesin-MMAE conjugates for targeted tumour therapy” (Eur J Med Chem, 2024).

Series [1] in a line: Cytotoxicity against human PC-3 cells assessed as inhibition of cell growth incubated for 72 hrs by CellTiter 96 aqueous assay. The series is classed as toxicity, cell-based. A digest of the protocol: (§1)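 PC-3 or MDA-MB-231 cells were treated the day after seeding with serial dilutions, from 2000 nM for conjugates and 100 nM for MMAE, for 72 h. Then the assay was stopped, or run 72 h more after a medium change (single) or re-treatment (double). Controls got 0.05 % DMSO. Read-out was MTS absorbance at 490 nm after 90 min. IC50 by non-linear regression; ≥2 experiments, triplicates.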

Series [2] is described as follows: Cytotoxicity against human cells MDA-MB-231 assessed as inhibition of cell growth incubated for 72 hrs by CellTiter 96 aqueous assay. The series is classed as toxicity, cell-based. To be noted: MDA-MB-231 cells. A digest of the protocol:
as §1

The nature of series [3]: Cytotoxicity against human PC-3 cells assessed as inhibition of cell growth incubated with compound for 72 hrs followed by further incubated for 72 hrs (single treatment) by CellTiter 96 aqueous assay. The series is classed as toxicity, cell-based. A digest of the protocol: as §1
The nature of series [4]: Cytotoxicity against human PC-3 cells assessed as inhibition of cell growth incubated for 72 hrs and followed by treated with compound continued incubation for further 72 hrs (double treatment) after retreatment of compound by CellTiter 96 aqueous assay. The series is classed as toxicity, cell-based. In a few lines:
as §1

A short description of series [5]: Cytotoxicity against human MDA-MB-231 cells assessed as inhibition of cell growth incubated with compound for 72 hrs followed by further incubated for 72 hrs (single treatment) by CellTiter 96 aqueous assay. The series is classed as toxicity, cell-based. In a few lines: as §1
Series [6] in a line: Cytotoxicity against human MDA-MB-231 cells assessed as inhibition of cell growth incubated for 72 hrs and followed by treated with compound continued incubation for further 72 hrs (double treatment) after retreatment of compound by CellTiter 96 aqueous assay. Type of series: toxicity, cell-based. In a few lines:
as §1

The target of series [7] is T1, Gastrin-releasing peptide receptor (Homo sapiens, UniProt P30550). In words: Displacement of 125 I- [Tyr4] from bombesin receptor 2 in human PC-3 cells assessed as inhibition by radioligand displacement assay. Type of series: cell-based. In a few lines: (§2)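 Competition binding on membrane preparations from PC-3 or MDA-MB-231 cells against ¹²⁵I-[Tyr⁴]-bombesin, with conjugates at 10 μM–10 pM. IC50 was taken as the concentration giving 50 % inhibition of tracer binding.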
(In general: Loss of bound radioactivity is the signal in a displacement assay; it reports binding, not function.)

The target of series [8] is T1, Gastrin-releasing peptide receptor. In words: Displacement of 125 I- [Tyr4] from bombesin receptor 2 in human MDA-MB-231 cells assessed as inhibition by radioligand displacement assay. Type of series: cell-based. In a few lines:
as §2

A short description of series [9]: Drug uptake in mouse blood at ip administration xenografted with human PC-3 cells measured upto 24 hrs by LC-HRMS. The series is classed as ADME, organism-based. The conditions noted are these: in vivo. A digest of the protocol: (§3)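 Mice bearing PC-3 xenografts received a single 2 mg/kg i.p. dose. Blood, tumour, liver, kidneys, heart, lungs and pancreas were collected at 1, 6 and 24 h and pooled per group. Tissues were homogenised in water (1:2 w/v) and centrifuged. Released MMAE was measured by LC-HRMS and expressed as %ID/g (n = 3).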
(In general: A xenograft is tissue or cells of one species grown in another, often human tumour cells in immunodeficient mice.)

Series [10] in a line: Drug uptake in mouse heart at ip administration xenografted with human PC-3 cells measured upto 24 hrs by LC-HRMS. Type of series: ADME, organism-based. The conditions noted are these: in vivo. A digest of the protocol:
as §3

The nature of series [11]: Drug uptake in mouse kidney at ip administration xenografted with human PC-3 cells measured upto 24 hrs by LC-HRMS. Type of series: ADME, organism-based. To be noted: in vivo. In a few lines: as §3
Series [12] is described as follows: Drug uptake in mouse liver at ip administration xenografted with human PC-3 cells measured upto 24 hrs by LC-HRMS. The series is classed as ADME, organism-based. To be noted: in vivo. A digest of the protocol:
as §3

A short description of series [13]: Drug uptake in mouse lungs at ip administration xenografted with human PC-3 cells measured upto 24 hrs by LC-HRMS. The series is classed as ADME, organism-based, Lung. The conditions noted are these: in vivo. A digest of the protocol: as §3
A short description of series [14]: Drug uptake in mouse pancreas at ip administration xenografted with human PC-3 cells measured upto 24 hrs by LC-HRMS. The series is classed as ADME, organism-based. The conditions noted are these: in vivo. A digest of the protocol: as §3
Series [15] in a line: Metabolic stability in mouse plasma assessed as half life at 5 uM measured upto 24 hrs by LC-HRMS analysis. Type of series: ADME, cell-free. In a few lines: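 Conjugates at 5 μM were incubated in human or mouse plasma at 37 °C, in duplicate. Samples were taken at t0, 0.25, 0.5, 1, 2, 4 and 24 h and quenched with 1 % formic acid in MeCN (2× volume). After centrifugation (14000 rpm, 4 °C), supernatants were diluted 1:1 with water and analysed by LC-HRMS.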

Series [16] in a line: Toxicity in mouse xenografted with human PC-3 cells assessed as body weight loss at 1 mg/kg, ip administered relative to control. The series is classed as organism-based. The conditions noted are these: in vivo, 2 mg/kg, in the assay text read “2 mg/kg” for “1 mg/kg”. In a few lines:
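Toxicity in mice bearing subcutaneous PC-3 tumours after a single i.p. dose 9 days post-inoculation. Free drug at 1 mg/kg, conjugates at 2 mg/kg MMAE-content, in 5 % DMSO in water; solvent controls; eight per group. Body weight followed periodically. Endpoint at 20 % weight loss; behaviour (activity, coat, stool, paleness) also scored.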

The test system of series [17] is PC-3. In words: Antitumor activity against human PC-3 cells xenografted in mouse assessed as reduction in tumour volume relative to control. The series is classed as functional. Further details: scale not given: the % may be the effect or the level left. A digest of the protocol: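 Acute study in mice bearing subcutaneous PC-3 tumours. Single i.p. dose (0.1 mL) 9 days after inoculation, at a mean tumour volume of 62 mm³. Eight per group, randomized. Conjugates at 2 mg/kg MMAE-content, free MMAE at 1 mg/kg, in 5 % DMSO in water; solvent controls. Calliper volume V = ab²×π/6. Sacrifice at 20 % weight loss or 2000 mm³.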

Series [18] in a line: Biodistribution in mouse xenografted with human PC-3 cells assessed as tumour environment incubated for 24 hrs by LC-HRMS. Type of series: ADME, organism-based, Neoplasm. To be noted: in vivo. In a few lines: as §3
A short description of series [19]: Toxicity in mouse xenografted with human PC-3 cells assessed as skin rash at 0.5 mg/kg, ip administered upto 23 days. To be noted: in vivo, 552 h.
Series [20] deals with PC-3. The experiment in a line: Antitumor activity against human PC-3 cells xenografted with mouse assessed as median survival days at 2 mg/kg, ip (reference value: 33 days).

Each structure is given as a SMILES string. Numbered stars: 1 amine (or outer) side, 2 acyl side, 3 side chain; on linkers, the order of the positions; unused ones are H or OH. Bridge positions count the residues as written; N and C are the ends. Square brackets hold non-standard residues; d marks the D form. Peptide text beside a SMILES is read from it. I, II: the chains in the order shown. * marks the point of attachment. Hexanoyl(6-succinimido-3yl) = O=C1CC([*:1])C(=O)N1CCCCCC(=O)[*:2]; Dolaproine = CO[C@@H]([C@@H]1CCCN1)[C@@H](C)C(=O)O; X2 = O=C([C@H](CC1=CSC2C=CC=CC12)N[*:1])[*:2]; Dil = CC[C@H](C)[C@H](NC)[C@@H](CC(=O)O)OC; PABC = O=C(OCc1ccc(N[*:1])cc1)[*:2]; X3 = C[C@@H](N*)[C@@H](O)c1ccccc1; Cit = NC(=O)NCCC[C@H](N)C(=O)O; PEG4 = NCCOCCOCCOCCOCCC(=O)O; NMeV = CN[C@H](C(=O)O)C(C)C; Nle = CCCC[C@H](N)C(=O)O

T1 sequence (P30550 whole entry): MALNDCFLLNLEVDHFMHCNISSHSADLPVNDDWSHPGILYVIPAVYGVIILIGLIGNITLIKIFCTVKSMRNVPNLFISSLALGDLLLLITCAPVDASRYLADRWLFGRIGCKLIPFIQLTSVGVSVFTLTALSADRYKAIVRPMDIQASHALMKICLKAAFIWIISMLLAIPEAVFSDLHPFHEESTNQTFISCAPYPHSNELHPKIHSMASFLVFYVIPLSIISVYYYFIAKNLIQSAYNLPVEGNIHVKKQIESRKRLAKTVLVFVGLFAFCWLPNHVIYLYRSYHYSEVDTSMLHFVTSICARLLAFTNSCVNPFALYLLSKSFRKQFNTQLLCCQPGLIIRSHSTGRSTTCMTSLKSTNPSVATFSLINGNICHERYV

Broadly, the IC50 is the midpoint of a concentration-inhibition curve. Turning to `CCCC[C@H](NC(=O)[C@H](CC(C)C)NC(=O)[C@H](Cc1c[nH]cn1)NC(=O)CNC(=O)[C@@H](NC(=O)[C@H](C)NC(=O)[C@H](CC1=CSC2C=CC=CC12)NC(=O)[C@H](CCC(N)=O)NC(=O)[C@H](CC(N)=O)NC(=O)CCOCCOCCOCCOCCNC(=O)[C@H](CSC1CC(=O)N(CCCCCC(=O)N[C@@H](CCC(=O)O)C(=O)N[C@H](C(=O)N[C@@H](CCCNC(N)=O)C(=O)Nc2ccc(COC(=O)N(C)[C@H](C(=O)N[C@H](C(=O)N(C)[C@@H]([C@@H](C)CC)[C@@H](CC(=O)N3CCC[C@H]3[C@H](OC)[C@@H](C)C(=O)N[C@H](C)[C@@H](O)c3ccccc3)OC)C(C)C)C(C)C)cc2)C(C)C)C1=O)NC(C)=O)C(C)C)C(N)=O` (stereo partly drawn) (I: Ac-C[PEG4]NQ[X2]AVGHL[Nle]-NH2 / II: EV[Cit][PABC][NMeV]V[Dil][Dolaproine]-X3; linker I:1-II:N via Hexanoyl(6-succinimido-3yl)), the results for the IC50 at 72 h in [1] and in [2] were 53.9 nM and 501 nM, respectively. Also, the 50% inhibitory concentration (IC50) at 144 h in [3] came out at 15.6 nM; in [4] it was 11.8 nM; in series [5] it was 48.7 nM; in series [6], 46.4 nM. For the same compound, the figures for the half-inhibitory concentration (IC50) in series [7] and in [8] were 93.6 nM and 106 nM, respectively. Moreover, the Drug uptake result in [9], in series [10], in series [11], in [12], in [13] and in series [14] was “Not Active” each time.
One may read the half-life as the time in which the quantity being followed falls by half. Consider `CC[C@H](C)[C@@H]([C@@H](CC(=O)N1CCC[C@H]1[C@H](OC)[C@@H](C)C(=O)N[C@H](C)[C@@H](O)c1ccccc1)OC)N(C)C(=O)[C@@H](NC(=O)[C@H](C(C)C)N(C)C(=O)OCc1ccc(NC(=O)[C@H](CCCNC(N)=O)NC(=O)CNC(=O)[C@@H](CCC(=O)O)NC(=O)CCCCCN2C(=O)CC(SC[C@H](NC(C)=O)C(=O)NCCOCCOCCOCCOCCC(=O)N[C@H](Cc3ccccc3)C(=O)N[C@@H](CCC(N)=O)C(=O)N[C@@H](CC3=CNC4C=CC=CC34)C(=O)N[C@@H](C)C(=O)N[C@H](C(=O)NCC(=O)N[C@@H](Cc3c[nH]cn3)C(=O)N[C@@H](CC(C)C)[C@@H](O)CC(=O)N[C@@H](CC(C)C)C(N)=O)C(C)C)C2=O)cc1)C(C)C` (stereo partly drawn), for which the IC50 at 72 h stood at 428 nM in series [1] and 885 nM in series [2]. In addition, the IC50 at 144 h in series [3] is 110 nM; in series [4], 83.5 nM; in series [5], 164 nM; in series [6] it was 131 nM. For the same compound, the concentration for half-maximal inhibition (IC50) in series [7] stood at 68.3 nM; in series [8], 72.9 nM. In addition, the half-life at 5 µM in series [15] is 7.2 h. Also, the Activity was under 20% in series [16], 26.3% in the series with PC-3 [17] and “Toxic” in series [19]. Further, the Drug uptake result in series [18] is “Active”. In addition, the Survival in the series on PC-3 [20] was 42 days.
